Measured values taken from ChEMBL document CHEMBL1140469, “Novel, potent THC/anandamide (hybrid) analogs” (Bioorg Med Chem, 2007).

Legend:
Mus musculus [1] = assay: Antinociceptive activity in iv dosed mouse by tail filck test; format: functional
How it was run: (§1)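 Mouse tail flick to radiant heat from bright light, 10-s cutoff. Baseline latency taken, then iv tail-vein dosing in ethanol:emulphor:saline 1:1:18, 0.1 mL/10 g. Retested 4 min later. Result expressed as %MPE, 6 mice/dose. ED50 from least-squares linear regression against log dose, in µmol/kg. Doses above 30 mg/kg not given.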

Mus musculus [2] = assay: Suppression of spontaneous activity in iv dosed mouse; format: functional
How it was run: (§2)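 Mice dosed iv in ethanol:emulphor:saline 1:1:18. After the 4-min tail-flick retest, each mouse spent 10 min in a photocell cage where beam interruptions were counted. Activity expressed as % of vehicle group, 6 mice/dose. ED50 from regression against log dose, in µmol/kg. Maximum dose 30 mg/kg.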

Mus musculus [3] = assay: Induction of ring immobility in iv dosed mouse; format: functional
How it was run: (§3)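 Right after the temperature reading, iv-dosed mice (ethanol:emulphor:saline 1:1:18) were placed on a 5.5-cm ring set 16 cm high. Time spent motionless over 5 min was recorded. ED50 from regression against log dose, in µmol/kg; otherwise maximal effect given with its dose. Maximum dose 30 mg/kg.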

Cannabinoid receptor 2 = Cannabinoid receptor 2 (Homo sapiens, UniProt P34972); assay: Displacement of [3H]CP-55940 from human CB2 receptor expressed in CHO cells; format: cell-based
How it was run: (§4)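 Membranes (50 µg) from HEK-293 cells stably expressing human CB1 (DMEM, 10% FBS) or CHO cells stably expressing human CB2 (DMEM, 10% FCS). Incubated with 0.5 nM [3H]CP55,940 and test compound (1 nM–10 µM) in buffer with BSA 5 mg/mL, 1 h at 30 °C. Filtration, scintillation counting. Ki from displacement data; three experiments in triplicate.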

Mus musculus [4] = assay: Hypothermic activity in iv dosed mouse assessed as change in rectal temperature after 4 mins; format: functional
How it was run: (§5)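 A separate group of mice had rectal temperature taken by thermistor probe inserted 25 mm, before and 4 min after iv dosing in ethanol:emulphor:saline 1:1:18. Change is the pre minus post difference. ED50 from regression against log dose, in µmol/kg; otherwise maximal change given with its dose. Maximum dose 30 mg/kg.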

Cannabinoid receptor 1 = Cannabinoid receptor 1 (Homo sapiens, UniProt P21554); assay: Displacement of [3H]CP-55940 from human CB1 receptor expressed in HEK293 cells; format: cell-based; how it was run: as §4
Mus musculus [5] = assay: Antinociceptive activity in mouse at 30 mg/kg, iv by tail filck test; format: functional; how it was run: as §1
Mus musculus [6] = assay: Hypothermic activity in mouse assessed as change in rectal temperature at 30 mg/kg, iv after 4 mins; format: functional; how it was run: as §5
Mus musculus [7] = assay: Suppression of spontaneous activity in mouse at 30 mg/kg, iv; format: functional; how it was run: as §2
Mus musculus [8] = assay: Induction of ring immobility in mouse at 30 mg/kg, iv; format: functional; how it was run: as §3

Cannabinoid receptor 1, sequence (P21554 whole entry): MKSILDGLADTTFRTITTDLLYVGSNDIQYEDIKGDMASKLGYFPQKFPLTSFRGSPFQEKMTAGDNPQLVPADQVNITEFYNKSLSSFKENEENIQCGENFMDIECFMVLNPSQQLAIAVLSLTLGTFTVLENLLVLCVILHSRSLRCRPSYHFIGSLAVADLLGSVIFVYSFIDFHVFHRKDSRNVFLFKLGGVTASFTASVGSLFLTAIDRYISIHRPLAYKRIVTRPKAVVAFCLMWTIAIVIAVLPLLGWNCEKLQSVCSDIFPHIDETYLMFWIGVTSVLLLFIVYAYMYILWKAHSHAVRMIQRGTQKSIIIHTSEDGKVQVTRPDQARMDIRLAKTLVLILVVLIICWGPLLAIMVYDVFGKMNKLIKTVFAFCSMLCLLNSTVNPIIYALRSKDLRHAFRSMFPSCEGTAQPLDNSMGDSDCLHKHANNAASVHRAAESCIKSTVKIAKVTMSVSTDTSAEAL
Cannabinoid receptor 2, sequence (P34972 whole entry): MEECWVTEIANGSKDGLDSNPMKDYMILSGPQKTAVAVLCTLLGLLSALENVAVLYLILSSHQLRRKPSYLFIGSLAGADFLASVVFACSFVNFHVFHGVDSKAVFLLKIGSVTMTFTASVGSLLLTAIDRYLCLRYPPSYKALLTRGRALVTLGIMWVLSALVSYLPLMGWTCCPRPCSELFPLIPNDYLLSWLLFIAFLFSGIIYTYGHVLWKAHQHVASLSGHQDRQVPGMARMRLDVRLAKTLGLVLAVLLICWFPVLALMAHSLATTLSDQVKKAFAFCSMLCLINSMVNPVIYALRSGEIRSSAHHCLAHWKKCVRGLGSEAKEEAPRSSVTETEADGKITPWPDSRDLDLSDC

`C[C@H](CO)NC(=O)CCC/C=C\C/C=C\CCOc1cccc(C(C)(C)CCCCN=[N+]=[N-])c1` gave an ED50 (Mus musculus [1]) of 0.2 µmol/kg, an ED50 (Mus musculus [2]) of 0.2 µmol/kg and an ED50 (Mus musculus [3]) of 0.3 µmol/kg. For the same compound, the Ki (Cannabinoid receptor 2) was 0.00252 µM, the ED50 (Mus musculus [4]) was 1.95 µmol/kg and the Ki (Cannabinoid receptor 1) was 0.00274 µM.

Work on `CCCCCCC(C)(C)c1ccc(OCC/C=C\C/C=C\CCCC(=O)N[C@H](C)CO)cc1` yielded an Activity (Mus musculus [5]) of 30.7%, an Activity (Mus musculus [6]) of -0.5 °C and an Activity (Mus musculus [7]) of 44.9%. It also gave a Ki (Cannabinoid receptor 2) of 0.0782 µM, an Activity (Mus musculus [8]) of 13.4% and a Ki (Cannabinoid receptor 1) of 0.195 µM.

With `CCCCCCC(C)(C)c1cccc(OCC/C=C\C/C=C\CCCC(=O)N[C@H](C)CO)c1` the ED50 (Mus musculus [1]) was 8.45 µmol/kg, the ED50 (Mus musculus [2]) was 3.73 µmol/kg and the ED50 (Mus musculus [3]) was 9.66 µmol/kg. It also gave a Ki (Cannabinoid receptor 2) of 0.0215 µM, an ED50 (Mus musculus [4]) of 7.8 µmol/kg and a Ki (Cannabinoid receptor 1) of 0.00855 µM.

`CCCCCCC(C)(C)c1cccc(OCC/C=C\C/C=C\C/C=C\CCCC(=O)N[C@H](C)CO)c1` gave an Activity (Mus musculus [5]) of 61%, an Activity (Mus musculus [6]) of -0.9 °C and an Activity (Mus musculus [7]) of 55%. The Ki (Cannabinoid receptor 2) was 0.189 µM, the Activity (Mus musculus [8]) was 22% and the Ki (Cannabinoid receptor 1) was 0.131 µM.

`C[C@H](CO)NC(=O)CCC/C=C\C/C=C\CCOc1cccc(C(C)(C)CCCCBr)c1` showed an ED50 (Mus musculus [1]) of 0.8 µmol/kg, an ED50 (Mus musculus [2]) of 0.7 µmol/kg and an ED50 (Mus musculus [3]) of 1.4 µmol/kg. The Ki (Cannabinoid receptor 2) was 0.00746 µM, the ED50 (Mus musculus [4]) was 2.1 µmol/kg and the Ki (Cannabinoid receptor 1) was 0.00887 µM.

With `CCCCCCC(C)(C)c1ccccc1/C=C\C/C=C\C/C=C\CCCC(=O)N[C@H](C)CO` the Activity (Mus musculus [5]) was 50%, the Activity (Mus musculus [6]) was -0.87 °C and the ED50 (Mus musculus [2]) was 25.7 µmol/kg. It also gave an ED50 (Mus musculus [3]) of 27.7 µmol/kg, a Ki (Cannabinoid receptor 2) of 0.257 µM and a Ki (Cannabinoid receptor 1) of 0.0863 µM.

With `C[C@H](CO)NC(=O)CCC/C=C\C/C=C\CCOc1cccc(C(C)(C)CCCCO)c1` the ED50 (Mus musculus [1]) was 0.6 µmol/kg, the ED50 (Mus musculus [2]) was 1.1 µmol/kg and the ED50 (Mus musculus [3]) was 0.7 µmol/kg. For the same compound, the Ki (Cannabinoid receptor 2) was 0.0109 µM, the ED50 (Mus musculus [4]) was 2.8 µmol/kg and the Ki (Cannabinoid receptor 1) was 0.079 µM.
